# Source: PubChem
# TMEM16A act – activates or potentiates the mouse TMEM16A chloride channel. HEK293 TMEM16A/YFP-H148Q/I152L, iodide quench fluorescence; stronger effect = lower value. B-score at 10 µM. 340,000 tested, 0.3% active. AID 623877;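 active = fluorescence-ratio B-score plate-corrected deviation score at least 3 library SD below zero, with starting fluorescence score within 5 deviations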;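 also: channel opened by trigger with iodide after compound preincubation; score built on the fluorescence ratio of max minus min over baseline; more negative score means more quench and so TMEM16A activation or potentiation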
# UBC13 polyUb – human UBC13 polyubiquitination inhibition. P61088. UBC13 polyubiquitin chain formation, TR-FRET. inhibition, % at 20 µM. 330,000 tested, 0.47% active. AID 485273; in the data active = inhibition above about 45%, passing the limit was not always enough
# Apaf-1 inh – blocks human Apaf-1 apoptosome activity. O14727. inhibition, % at 20 µM. 330,000 tested, 0.71% active. reconstituted apoptosome caspase-3 activity, DEVD-Rh110 fluorescence; active = inhibition of at least 40% at 20 µM;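 also: plate controls were DMSO wells for no effect and DEVD-CHO caspase inhibitor wells for full effect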
# Target sequence (O14727 whole entry, looked up): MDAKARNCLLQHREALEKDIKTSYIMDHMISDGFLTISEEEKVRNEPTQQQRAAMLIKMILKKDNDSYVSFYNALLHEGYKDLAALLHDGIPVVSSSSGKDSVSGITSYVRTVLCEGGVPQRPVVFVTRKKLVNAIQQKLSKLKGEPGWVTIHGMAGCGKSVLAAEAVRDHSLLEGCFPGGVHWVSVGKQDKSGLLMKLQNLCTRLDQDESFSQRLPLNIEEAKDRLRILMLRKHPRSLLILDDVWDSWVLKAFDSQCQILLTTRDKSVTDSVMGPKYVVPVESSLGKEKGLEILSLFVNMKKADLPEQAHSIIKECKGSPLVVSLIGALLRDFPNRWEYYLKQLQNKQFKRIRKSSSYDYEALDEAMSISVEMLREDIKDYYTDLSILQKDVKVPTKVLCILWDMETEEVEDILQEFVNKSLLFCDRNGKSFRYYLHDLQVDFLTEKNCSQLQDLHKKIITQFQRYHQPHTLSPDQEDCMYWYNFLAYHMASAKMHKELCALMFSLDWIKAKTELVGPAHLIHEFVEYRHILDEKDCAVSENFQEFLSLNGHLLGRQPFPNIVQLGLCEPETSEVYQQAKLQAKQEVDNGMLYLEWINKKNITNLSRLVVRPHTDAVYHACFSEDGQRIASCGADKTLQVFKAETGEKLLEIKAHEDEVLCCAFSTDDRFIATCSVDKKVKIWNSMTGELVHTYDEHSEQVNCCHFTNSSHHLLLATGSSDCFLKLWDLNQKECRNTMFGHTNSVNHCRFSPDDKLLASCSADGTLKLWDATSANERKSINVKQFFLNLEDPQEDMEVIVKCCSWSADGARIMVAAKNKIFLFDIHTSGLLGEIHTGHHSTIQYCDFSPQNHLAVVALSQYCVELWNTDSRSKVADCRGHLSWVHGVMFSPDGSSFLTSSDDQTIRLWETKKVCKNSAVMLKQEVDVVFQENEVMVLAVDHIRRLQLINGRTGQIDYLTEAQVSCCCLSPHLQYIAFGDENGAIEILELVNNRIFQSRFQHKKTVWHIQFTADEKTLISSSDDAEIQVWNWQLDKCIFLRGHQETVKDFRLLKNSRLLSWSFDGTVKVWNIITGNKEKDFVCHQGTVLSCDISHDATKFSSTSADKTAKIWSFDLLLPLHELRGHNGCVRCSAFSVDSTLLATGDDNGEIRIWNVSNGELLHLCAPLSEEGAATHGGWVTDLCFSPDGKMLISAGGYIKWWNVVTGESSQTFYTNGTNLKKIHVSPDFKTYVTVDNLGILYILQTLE
#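 System: reconstituted apoptosome with Apaf-1, cytochrome c, caspase-9, procaspase-3, dATP; Signal: Rh110 fluorescence intensity; Schedule: 30 min compound preincubation, 50 min activation, room temperature; Reagent: cytochrome c trigger plus (Z-DEVD)2-Rh110 caspase-3 substrate.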
# ANO1 block – inhibitors of mouse TMEM16A calcium-activated chloride channel; HEK293 TMEM16A/YFP iodide influx fluorescence, ionomycin; normalized B-score (activity score, 25-100; higher = stronger inhibition) at 10 µM; 310,000 tested, 1.2% active;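 active = ratio plate-corrected score three or more library SD toward inhibition, starting fluorescence score within five deviations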;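 also: score derived from kinetic fluorescence span divided by baseline fluorescence per well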
# DNA FID counter – fluorescent intercalator displacement, NS3 helicase counter-screen; 290,000 tested, 0.17% active; DNA fluorescent intercalator displacement, fluorescence; inhibition, % at 7.9 µM; AID 1845; in the data active = inhibition above about 37%;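 also: 0% = vehicle and 100% = reference compound; higher means more ethidium bromide displaced from hairpin DNA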
# * hit, by the source's call; i = inactive; · = no result shown. A selection: hits, their analogues and other compounds. The true share with any hit is near 2.4%.
SMILES,TMEM16A act,UBC13 polyUb,Apaf-1 inh,ANO1 block,DNA FID counter
Cc1nc2sccn2c(=O)c1CCN1CCC(=C(c2ccccc2)c2ccc(F)cc2)CC1,·,29.0,41.8*,i,1.5
CCc1cccc(C)c1NC(=O)CN1CCN(S(=O)(=O)c2ccc(C(C)(C)C)cc2)CC1,i,0.3,23.3,i,·
CC(=O)c1cccc(NC(=S)Nc2cccc3ccccc23)c1,i,-31.3,81.4*,i,0.0
Oc1ccccc1Nc1nc(NCc2ccco2)c2ccccc2n1,i,21.1,-9.8,i,19.2
CC(C)CSC1=NSC2=NC(=O)/C(=C\c3ccccc3)C(=N)N12,i,4.1,7.5,25*,-7.0
O=S(=O)(Nc1cc(Sc2ncn[nH]2)c(O)c2ccccc12)c1ccccc1,i,-56.5,93.6*,·,3.0
OCCC1CN(Cc2nc3ccccc3[nH]2)CCN1C1CCCC1 (configuration not stated),i,3.9,-26.1,i,3.6
O=C(Oc1ccccc1C(=O)Nc1ccccc1)c1ccccc1Br,i,·,·,i,-14.1
COC(=O)[C@H](CC(C)C)NC(=O)NC1CCCc2ccccc21 (some centres not stated),i,-2.0,5.0,i,-11.6
CN(C)c1ccc(/C=C/c2ccc3ccccc3[n+]2C)cc1,i,i,17.9,i,41.7*
CCOC(=O)c1c(NC(=O)CSc2nnc(-c3c[nH]c4ccccc34)n2C)sc2c1CCCC2,-21.5*,-17.3,17.8,i,-3.6
COc1ccccc1NC(=O)Cc1cccc2ccccc12,i,-4.9,11.8,i,-15.4
CN(C)CCCNS(=O)(=O)c1ccc(N2CCC(c3ccc(Cl)cc3)=N2)cc1,·,55.2*,73.4*,i,37.1*
O=C(O)CCc1ccc(S(=O)(=O)N2CCOCC2)cc1,i,6.4,-4.7,i,4.4
Cc1cccc(C(=O)NC(=S)NNC(=O)c2ccccc2Cl)c1,i,-36.8,-0.7,100*,-1.6
CCc1nnc(NC(=O)c2nn(-c3ccccc3)nc2C)s1,i,-11.8,-1.9,i,-21.3
Cc1cc(C)cc(NC(=O)C2CCN(c3nccs3)CC2)c1,-14.4*,-0.3,18.7,i,-13.2
COc1ccc(-n2nc(C(=O)NCC(=O)NC3CCCCC3)c3ccccc3c2=O)c(OC)c1,i,4.1,8.9,i,-36.2
COc1ccc(S(=O)(=O)N2CCN(C(=O)c3cc(C)nc4ccccc34)CC2)cc1OC,i,4.4,-1.8,·,·
Cc1cc(C)c2sc(N(CCCN(C)C)C(=O)c3ccc(S(=O)(=O)N4CCCc5ccccc54)cc3)nc2c1,i,62.5*,36.7,i,·
COc1cc([N+](=O)[O-])ccc1NC(=O)CC(C)C,i,-17.9,5.8,i,-4.2
Cc1ccc2oc(-c3ccc(NC(=O)c4ccncc4)cc3O)nc2c1,i,9.8,11.3,i,-12.4
CCC(C)n1c(=S)[nH]c2c(sc3ccc([N+](=O)[O-])cc32)c1=O (configuration not stated),i,-3.1,-6.4,25*,2.6
CC(OC(=O)c1cccc(N(C)C)c1)C(=O)N1CCc2ccccc2C1 (configuration not stated),i,9.1,5.1,·,·
Cc1ccc(/C=C2\SC(=S)N(CCC(=O)NNS(=O)(=O)c3ccccc3)C2=O)cc1,i,6.8,2.8,i,-4.7
SMILES,TMEM16A act,UBC13 polyUb,Apaf-1 inh,ANO1 block,DNA FID counter
COc1cccc(CN(CC2CCCO2)S(=O)(=O)c2ccc(-n3cnnn3)c(OC)c2)c1 (configuration not stated),i,7.0,5.7,i,-5.5
O=C(Nc1ccc(NC(=O)c2cccs2)cc1)c1cccs1,i,4.9,10.2,i,-10.7
Nc1c2c(nc3sc4c(c13)CCCCC4)CCCCC2,i,11.3,6.7,25*,-2.2
CCc1cc(=O)n2c([nH]c3ccccc32)c1C#N,i,-6.6,14.8,i,2.5
Cc1cc(C(=O)OCC(=O)N2CCC(c3ccccc3)=N2)ccc1[N+](=O)[O-],i,-4.8,4.2,i,·
CCN1CCN(c2ccc(S(=O)(=O)N3CCCCC3)cc2NC(=O)/C=C/c2cccc(OC)c2OC)CC1,i,10.0,22.7,i,38.0*
COc1ccc(N2CCN(C(=O)CSc3nnc4n3C(C)(C)Cc3ccccc3-4)CC2)cc1,i,0.2,10.8,25*,-5.3
CCOc1cc(CNCCCN2CCOCC2)cc(Br)c1OCc1ccccc1Cl,i,38.9,11.8,i,39.7*
Cc1ccc(N=Cc2cccc(O)c2O)c(C)c1,i,-5.5,93.3*,i,4.8
CCc1ccc2[nH]c(=O)c(C(c3nnnn3CCOC)N3CCN(c4ccccc4)CC3)cc2c1 (configuration not stated),i,-7.9,0.3,i,-27.0
CCCOc1ccc(C(=O)O/N=C(\CC)c2ccc(C)cc2)cc1,i,2.5,10.9,i,-4.2
CCOC(=O)C1(Cc2cccc(Cl)c2)CCCN(C(=O)c2cnn(CC)c2)C1 (configuration not stated),i,4.0,1.7,i,-51.8
Cc1onc(-c2ccccc2)c1C(=O)NNC(=S)NC(=O)/C=C/c1ccccc1,i,-15.9,-5.2,i,-8.8
Cc1ccc(-c2nn(CC(=O)NCc3cc(-c4nn(C)c(=O)c5ccccc45)ccc3C)c(=O)c3ccccc23)cc1,-7.78*,-22.9,15.6,i,-3.4
O=C1Nc2ccccc2N(O)N1c1cc(-c2ccc(Cl)cc2)[nH]n1,i,0.5,11.1,i,1.8
N#C/C(=N\Nc1ccc(Cl)c(Cl)c1)C(=O)C1CC1,i,-3.1,-1.9,i,-7.8
COCCCNC(=S)N(Cc1ccccc1)Cc1nc2ccccc2c(=O)[nH]1,i,12.4,1.3,25*,-19.0
COc1ccc(C2c3c(-c4ccccc4O)n[nH]c3C(=O)N2CCc2ccc(OC)c(OC)c2)cc1 (configuration not stated),i,-17.9,25.9,i,-29.7
COc1ccc(CCNC(=O)c2cc3c(=O)n4ccccc4nc3n(CCCN3CCOCC3)c2=N)cc1,i,3.2,-2.1,i,47.9*
O=C(NNc1c([N+](=O)[O-])cc(C(F)(F)F)cc1[N+](=O)[O-])c1ccco1,i,-32.9,4.9,100*,4.1
O=C(O)c1cccc(NC(=S)N/N=C/c2ccccc2OCc2ccc(Br)cc2)c1,i,-21.4,26.1,25*,-23.2
CCC1CCc2sc(C(=O)NCC(c3ccc(OC)cc3)N3CCCC3)cc2C1 (configuration not stated),i,8.9,45.8*,i,·
CCOc1cc(CNC(C)(C)CO)cc(Br)c1OCc1ccc(Cl)cc1Cl,i,39.2,5.1,i,38.2*
N#C/C(=N\Nc1cccc(C(F)(F)F)c1)C(=O)c1csc(-c2cccnc2)n1,i,-19.1,11.1,100*,-22.4
